Measured values reported in ChEMBL document CHEMBL1145811, “Synthesis and antibacterial activity of a novel series of acylides: 3-O-(3-pyridyl)acetylerythromycin A derivatives” (J Med Chem, 2003).
Converted amounts (≈) assume the structure as drawn.

Tests used:
Type in all cases: functional
Haemophilus influenzae [1] = test: In vitro minimum inhibitory concentration for antibacterial activity against Haemophilus influenzae ATCC 33533 (ampicillin-resistant strain that produces beta-lactamase)
Method in brief: (§1)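 Agar dilution MIC determined by the Japan Society of Chemotherapy standard method for aerobic bacteria.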

Staphylococcus aureus [2] = test: In vitro minimum inhibitory concentration for antibacterial activity against Staphylococcus aureus B1 (inducibly MLSb-resistant strain encoded by the erm(C) gene); method in brief: as §1
Staphylococcus aureus [3] = test: In vitro minimum inhibitory concentration for antibacterial activity against Staphylococcus aureus SR138 (constitutively MLSb-resistant strain encoded by the erm(A) gene); method in brief: as §1
Mus musculus [4] = test: Effective dose in vivo, in mouse inoculated intraperitoneally with 1.47*10e3 CFU of erythromycin susceptible strain Streptococcus pneumoniae IID553; settings: ip
Method in brief: (§2)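 Mouse protection test: mice were infected intraperitoneally with erythromycin-susceptible S. aureus Smith or S. pneumoniae IID553. Compounds were given orally 1 h after inoculation.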

Staphylococcus aureus [5] = test: In vitro minimum inhibitory concentration for antibacterial activity against erythromycin susceptible strain Staphylococcus aureus Smith
Haemophilus influenzae [6] = test: In vitro minimum inhibitory concentration for antibacterial activity against Haemophilus influenzae ATCC 43095 (ampicillin-susceptible strain that does not produce beta-lactamase); method in brief: as §1
Streptococcus pneumoniae [7] = test: In vitro minimum inhibitory concentration for antibacterial activity against Streptococcus pneumoniae 210 (efflux-resistant strain encoded by the mef(A) gene); method in brief: as §1
Streptococcus pneumoniae [8] = test: In vitro minimum inhibitory concentration for antibacterial activity against Streptococcus pneumoniae 211 (MLSb-resistant strain encoded by the erm(B) gene); method in brief: as §1
Streptococcus pneumoniae [9] = test: In vitro minimum inhibitory concentration for antibacterial activity against erythromycin-susceptible strain Streptococcus pneumoniae IID553
Method in brief: (§3)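 MIC by agar dilution following the Japan Society of Chemotherapy standard method for aerobic bacteria. S. aureus 209P-JC and S. pneumoniae IID553 are erythromycin-susceptible strains.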

Streptococcus pneumoniae [10] = test: In vitro minimum inhibitory concentration for antibacterial activity against erythromycin susceptible strain Streptococcus pneumoniae IID553
Staphylococcus aureus [11] = test: In vitro minimum inhibitory concentration for antibacterial activity against erythromycin-susceptible strain Staphylococcus aureus […]; method in brief: as §3
Mus musculus [12] = test: Effective dose in vivo, in mouse inoculated intraperitoneally with 5.80*10e7 CFU of erythromycin susceptible strain Staphylococcus aureus Smith; settings: ip; method in brief: as §2

Structure (SMILES)	MIC (Haemophilus influenzae [1]) [µg/mL]	MIC (Staphylococcus aureus [2]) [µg/mL]	MIC (Staphylococcus aureus [3]) [µg/mL]	ED50 (Mus musculus [4]) [mg/kg]	MIC (Staphylococcus aureus [5]) [µg/mL]	MIC (Haemophilus influenzae [6]) [µg/mL]	MIC (Streptococcus pneumoniae [7]) [µg/mL]	MIC (Streptococcus pneumoniae [8]) [µg/mL]	MIC (Streptococcus pneumoniae [9]) [µg/mL]	MIC (Streptococcus pneumoniae [10]) [µg/mL]	MIC (Staphylococcus aureus [11]) [µg/mL]	ED50 (Mus musculus [12]) [mg/kg]
CC[C@H]1OC(=O)[C@H](C)[C@@H](OC(=O)Cc2ccc([N+](=O)[O-])cc2)[C@H](C)[C@@H](O[C@@H]2O[C@H](C)C[C@H](N(C)C)[C@H]2O)[C@@](C)(OC)C[C@@H](C)C(=O)[C@H](C)[C@@H](O)[C@]1(C)O	50 (≈ 66.4 µM)	0.39 (≈ 0.518 µM)	> 100	39.1	0.39 (≈ 0.518 µM)	50 (≈ 66.4 µM)	0.2 (≈ 0.266 µM)	> 100	0.2 (≈ 0.266 µM)	0.1 (≈ 0.133 µM)	0.2 (≈ 0.266 µM)	–
CC[C@H]1OC(=O)[C@H](C)[C@@H](OC(=O)Cc2cccnc2)[C@H](C)[C@@H](OC2O[C@H](C)C[C@H](N(C)C)[C@H]2O)[C@@](C)(OC)C[C@@H](C)/C(=N\O)[C@H](C)[C@H]2OC(=O)O[C@@]21C (stereo not given in full)	6.25 (≈ 8.33 µM)	0.39 (≈ 0.52 µM)	> 100	47.4	0.39 (≈ 0.52 µM)	3.13 (≈ 4.17 µM)	0.1 (≈ 0.133 µM)	> 100	0.025 (≈ 0.0333 µM)	0.025 (≈ 0.0333 µM)	0.2 (≈ 0.267 µM)	27.6
CC[C@H]1OC(=O)[C@H](C)[C@@H](OC(=O)Cc2cccnc2)[C@H](C)[C@@H](OC2O[C@H](C)C[C@H](N(C)C)[C@H]2O)[C@@](C)(O)C[C@@H](C)/C(=N\O)[C@H](C)[C@H]2OC(=O)O[C@@]21C (stereo not given in full)	3.13 (≈ 4.25 µM)	0.39 (≈ 0.53 µM)	> 100	142	0.2 (≈ 0.272 µM)	3.13 (≈ 4.25 µM)	0.1 (≈ 0.136 µM)	> 100	0.025 (≈ 0.034 µM)	0.025 (≈ 0.034 µM)	0.39 (≈ 0.53 µM)	51.6
CC[C@H]1OC(=O)[C@H](C)[C@@H](OC(=O)Cc2cccnc2)[C@H](C)[C@@H](OC2O[C@H](C)C[C@H](N(C)C)[C@H]2O)[C@@](C)(OC)C[C@@H](C)C(=O)[C@H](C)[C@@H](O)[C@]1(C)O (stereo not given in full)	12.5 (≈ 17.6 µM)	1.56 (≈ 2.2 µM)	> 100	40.8	0.78 (≈ 1.1 µM)	12.5 (≈ 17.6 µM)	0.39 (≈ 0.55 µM)	> 100	0.39 (≈ 0.55 µM)	0.2 (≈ 0.282 µM)	0.78 (≈ 1.1 µM)	9.57
CC[C@H]1OC(=O)[C@H](C)[C@@H](OC(=O)Cc2cccc([N+](=O)[O-])c2)[C@H](C)[C@@H](OC2O[C@H](C)C[C@H](N(C)C)[C@H]2O)[C@@](C)(OC)C[C@@H](C)C(=O)[C@H](C)[C@@H](O)[C@]1(C)O (stereo not given in full)	25 (≈ 33.2 µM)	0.78 (≈ 1.04 µM)	> 100	–	–	25 (≈ 33.2 µM)	0.2 (≈ 0.266 µM)	> 100	0.1 (≈ 0.133 µM)	–	0.2 (≈ 0.266 µM)	–
